High-throughput results: PubChem, several laboratories
RAM network inh – inhibitors of the yeast RAM network, primary screen, dse1pr::URA3 reporter, 5-FOA selection; 190,000 compounds, 1.8% hits; AID 868, 2007; inhibition, % at 50 µM; S. cerevisiae dse1pr::URA3 reporter, 5-FOA growth OD615, 2 d; analog-sensitive cbk1-as2 kinase mutant strain;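 active = inhibition above a set limit, 3 SD over mean compound inhibition, cut at about 8.4% in these data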;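 also: 0% = DMSO-only wells with no growth and 100% = 10 µM 1-NA-PP1 full growth; inhibition rescues growth on 5-FOA so higher OD means more RAM inhibition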
INS promoter inh – inhibitors of insulin promoter-driven GFP, primary screen, imaging, TRM-6 cells, eGFP reporter, cell count. 130,000 compounds, 0.9% hits. inhibition, % at 2 µM. AID 1273, 2008. reporter expression induced with tamoxifen;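 active = inhibition above the mean plus 3 SD, with well images judged a real hit on visual review, cut at about 60% in these data, passing the limit was not always enough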
Ins promoter up – insulin promoter activators in MIN6 cells, imaging, high-content screening, mouse beta cells. MIN6 insulin promoter-GFP reporter; active compounds read high. z-score at 5 µM. 190,000 compounds, 0.3% hits;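 active = z-score above 3 at 5 µM with at least 500 cells counted in the well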
Yeast growth inh – growth inhibitors of yeast BB579 in restrictive medium, primary screen, yeast lifespan-shortening project, S. cerevisiae; OD615, 48 h; inhibition, % at 10 µM; 140,000 compounds, 0.51% hits; AID 804, 2007;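 active = inhibition above a set limit, 3 SD over the mean compound inhibition, cut at about 44% in these data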
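Detection: OD615 turbidity measurement; Material: Saccharomyces cerevisiae DeaD strain BB579, replicative lifespan model yeast; Timing: 48 h exposure, 30 °C; Doses: single 10 µM dose; Medium: CSMM-D restrictive synthetic medium containing dextrose (glucose); Controls: amphotericin B at 10 µg/mL as positive control.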
Yeast life ext – compounds extending yeast replicative lifespan, primary screen, S. cerevisiae, OD615 | S. cerevisiae growth with nicotinamide; deaD strain in restrictive glucose medium | inhibition of the nicotinamide effect, % at 10 µM | 130,000 compounds, 0.68% hits | AID 775, 2007;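 active = inhibition above a set limit, placed 3 SD over the median of all compounds, cut at about 26% in these data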;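 also: 0% = nicotinamide-treated wells and 100% = cells grown without nicotinamide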
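Measured by: optical density (absorbance) at 615 nm; System: modified budding yeast, DeaD strain; Medium: restrictive CSMM-D dextrose medium; Timing: 4 h preincubation then 48 h treatment at 30 °C.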
* = called active by the depositor; . = not tested or not shown. A selection: hits, their analogues and other compounds. The true share with any hit is near 3.1%.

SMILES	RAM network inh	INS promoter inh	Ins promoter up	Yeast growth inh	Yeast life ext
Cc1ccsc1C(=O)NNC(=O)C1C2C=CC(C2)C1C(=O)O (configuration not stated)	0.9	.	0.47	-23.4	2.4
CC1CCCCN1C(=O)/C(=C\c1ccccc1)c1ccccc1 (configuration not stated)	3.0	15.6	.	-51.0	-2.7
Cc1cc(Br)c(OCC(=O)NN)c2c1CCC2	.	.	-0.69	.	.
Cn1ccnc1SCC(=O)Nc1cccc(S(=O)(=O)N2CCCCC2)c1	1.1	.	-0.51	.	.
Cc1cc2c(ncn2Cc2ccccc2)c(N)c1C	-0.5	.	-0.71	.	.
O=C(Nc1ccc(Cl)c([N+](=O)[O-])c1)ONC1=NCCCCC1	1.2	-25.9	-0.42	.	.
COc1ccccc1/C=C/C(=O)c1cc(Br)ccc1OC(=O)c1ccco1	.	-15.9	.	.	.
COc1cc(-c2nnc(CSc3nnc(Nc4ccc(Oc5ccccc5)cc4)s3)o2)cc(OC)c1OC	3.5	.	0	-10.9	-2.6
CCn1cc(C2=NC(CC(C)C)CO2)c2ccccc21 (configuration not stated)	.	.	-0.77	.	.
Cc1ccc(S(=O)(=O)NC(=O)c2ccc(-c3ccc(-c4ccccc4)cc3)o2)c(C)c1	7.2	66.7*	-0.39	-34.5	-7.3
CCOC(=O)c1sc2nc(C)[nH]c(=S)c2c1C	0.4	78.6*	-1.25	.	.
CCN1C(=O)CSc2ccc(C(=O)NCc3ccc(OC)cc3)cc21	0.2	.	-1.29	-9.9	-6.9
CCOC(=O)c1c(N)nn(C(C)=O)c1-c1ccccc1	0.4	18.2	1.01	-19.6	-14.7
Nc1c(C(=O)O)sc2nc(-c3ccccc3)cc(-c3ccccc3)c12	.	.	4.64*	.	.
CCCCC(=O)Nc1ccc(C(=O)NNC(=S)NC(=O)c2cccs2)cc1	0.0	.	0.28	-23.2	35.7*
O=C(OCC(=O)N1CCN(C(=O)c2ccco2)CC1)c1cc(-c2ccc(Cl)c(Cl)c2Cl)nc2ccccc12	9.5*	-21.9	-0.18	-52.1	-6.2
CN1C(=O)c2cccc3c(Cl)ccc(c23)C1=O	0.3	25.8	-0.17	60.9*	-8.6
COc1ccc(O)c(C(=O)c2cc(C#N)c(=O)n(CC3CCCO3)c2)c1 (configuration not stated)	0.7	-41.2	-0.27	-19.6	113.4*
O=C(Nc1cccc(Br)c1)c1ccc(CSc2ccccc2)cc1	0.9	19.2	0.04	-37.4	-8.6
Cc1cc(SCC(=O)OCC(=O)NC(C)c2ccccc2)c(C)cc1Br (configuration not stated)	10.1*	24.1	0.77	-2.6	0.5
O=[N+]([O-])c1cccc(-c2nc(NCc3ccccc3)c3ccccc3n2)c1	8.7*	-322.2	-0.37	-23.3	2.7
COc1cc(NS(=O)(=O)c2ccc(NC(=O)/C=C/c3cccc([N+](=O)[O-])c3)cc2)ncn1	8.9*	33.3	-0.24	.	.
Cc1ccc(SCc2ccc(C(=O)Nc3cccc([N+](=O)[O-])c3)cc2)cc1	9.6*	23.3	0.83	-35.1	-7.6
Cc1ccc([N+](=O)[O-])cc1NC(=O)c1ccccc1	1.2	.	-0.3	.	.
Cc1ccsc1/C=C(\C(=O)c1ccc(OC(C)C)cc1)c1nc2ccccc2o1	3.5	-21.4	1.28	-44.5	13.7
SMILES	RAM network inh	INS promoter inh	Ins promoter up	Yeast growth inh	Yeast life ext
O=C(NCc1ccco1)c1cc(=O)c2ccccc2o1	-0.4	0.0	-0.47	.	.
CCCCn1c(N)c(N(CC(C)C)C(=O)CCCSc2nncs2)c(=O)[nH]c1=O	0.1	41.7	0.91	.	.
COCCCNC(=O)c1c(N)n(-c2ccccc2)c2nc3ccccc3nc12	.	.	0.46	.	.
COC(=O)c1nn(-c2ccccc2)c(Cl)c1/C=N/OCc1ccc(C)cc1	10.2*	33.3	0.13	-38.4	-2.3
COc1ccc(C(=O)N/N=C/c2sc3ccccc3c2O)cc1	0.3	50.0	-0.23	85.0*	-2.1
COc1ccc(/C=C2\CCOC2=O)cc1	1.2	48.6	1.12	9.9	-30.6
C=CCN(CC=C)S(=O)(=O)c1ccc2nc(NC(=O)C(C)C)sc2c1	-0.1	28.6	-0.44	-41.1	75.8*
O=C(NCc1cccs1)c1ccc(N2CCCCC2)nc1	1.3	13.2	3.41*	-18.5	-8.4
N#Cc1cc(NC(=O)c2ccc(F)cc2)c(=O)n2c1[nH]c1ccccc12	4.6	.	0.74	.	.
CCOC(=O)N1CCN(CC(=O)Nc2c(C(=O)OC)[nH]c3ccccc23)CC1	1.8	6.2	-0.94	-18.6	-10.4
Cc1ccc(S(=O)(=O)c2cccc(S(=O)(=O)N3CCCC3)c2)cc1S(=O)(=O)N1CCCC1	1.6	-25.9	3.05*	-24.8	7.0
COC(=O)C1=C(C)N(Cc2ccco2)C(=O)/C1=C\c1ccc(N(C)C)cc1	5.5	5.3	0.23	-24.6	7.2
